Source: ChEMBL document CHEMBL3272173, “Synthesis and biological activity of peptide antagonists of luliberin (luteinizing hormone-releasing hormone)” (J Med Chem, 1979)
Values joined by “and” are separate entries in the source; they are usually repeats but may differ in a detail not shown here. Identical values can stand only once. Peptide text beside a SMILES is read from it. * marks the point of attachment. Cbz = O=C(OCc1ccccc1)*; Boc = CC(C)(C)OC(=O)*; NHBn = c1ccc(CN*)cc1; Bn = c1ccc(C*)cc1

Assays:
Rattus norvegicus [1] = assay: Antiovulatory activity in sc dosed CD rat assessed as blockade of ovulation administered as six doses at 1200, 1230, 1300, 1350, 1400 and 1450 hrs during proestrus stage measured during estrus stage by dissecting microscopic analysis; assay type: functional
Outline: (§1)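 Cycling Charles River CD rats were given six subcutaneous injections of analogue in 0.1 mL propylene glycol on the afternoon of proestrus, and controls received vehicle alone. Rats were killed the next morning (estrus). Ovulating animals were scored and ova in the oviducts were counted under a dissecting microscope.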

[2] = target: T1, Gonadotropin-releasing hormone receptor (Rattus norvegicus) (UniProt P30969); assay: In vitro antagonist activity at GNRHR in CD rat anterior pituitary gland assessed as inhibition of LH-RH-stimulated LH release at compound to LH-RH molar ratio of 100 after 4 hrs by radioimmunoassay; conditions: concentration not given here
T1 sequence (whole entry): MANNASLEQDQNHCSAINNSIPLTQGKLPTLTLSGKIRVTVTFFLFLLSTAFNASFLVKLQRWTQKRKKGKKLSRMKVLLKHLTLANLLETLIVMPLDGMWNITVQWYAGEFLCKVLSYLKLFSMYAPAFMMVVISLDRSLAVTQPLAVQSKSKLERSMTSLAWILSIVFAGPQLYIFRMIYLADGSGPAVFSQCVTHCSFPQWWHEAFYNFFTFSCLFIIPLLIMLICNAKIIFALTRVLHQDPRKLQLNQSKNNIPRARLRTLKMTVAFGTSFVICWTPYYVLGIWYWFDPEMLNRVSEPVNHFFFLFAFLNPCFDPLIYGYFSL
Outline: (§2)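 Anterior pituitaries from diestrus CD rats (200-250 g) were dissociated enzymatically (collagenase, hyaluronidase, then Viokase). Cells were cultured 4 days at 1.67 × 10^5 cells/mL in DME with 10% horse serum and 2.5% fetal calf serum, then washed serum-free. Duplicate cultures received LH-RH (2-5 × 10^-10 M) with a single analogue concentration in serum-free DME for 4 h at 37 °C. LH in the medium was measured by RIA and reported as % inhibition of LH-RH-stimulated release.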

[3] = target: T1, Gonadotropin-releasing hormone receptor (Rattus norvegicus); assay: In vitro antagonist activity at GNRHR in CD rat anterior pituitary gland assessed as ratio of molar concentration of compound to LH-RH for inhibition of LH-RH-stimulated LH release after 4 hrs by radioimmunoassay
Outline: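 Monolayers were cultured 4 days from dissociated anterior pituitary cells of diestrus CD rats. They were exposed in duplicate to LH-RH (2-5 × 10^-10 M) plus multiple analogue concentrations in serum-free DME for 4 h at 37 °C. LH in the medium was measured by radioimmunoassay. The ED50 molar ratio is the analogue:LH-RH molar ratio giving 50% inhibition of LH-RH-stimulated LH release.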

Rattus norvegicus [4] = assay: Antiovulatory activity in CD rat assessed as blockade of ovulation at 1 mg, sc administered as six doses at 1200, 1230, 1300, 1350, 1400 and 1450 hrs during proestrus stage measured during estrus stage by dissecting microscopic analysis; assay type: functional; outline: as §1
[5] = target: T1, Gonadotropin-releasing hormone receptor (Rattus norvegicus); assay: In vitro antagonist activity at GNRHR in CD rat anterior pituitary gland assessed as inhibition of LH-RH-stimulated LH release at compound to LH-RH molar ratio of 2800 after 4 hrs by radioimmunoassay; conditions: concentration not given here; outline: as §2
[6] = target: T1, Gonadotropin-releasing hormone receptor (Rattus norvegicus); assay: In vitro antagonist activity at GNRHR in CD rat anterior pituitary gland assessed as inhibition of LH-RH-stimulated LH release at compound to LH-RH molar ratio of 10000 after 4 hrs by radioimmunoassay; conditions: concentration not given here; outline: as §2
[7] = target: T1, Gonadotropin-releasing hormone receptor (Rattus norvegicus); assay: In vitro antagonist activity at GNRHR in CD rat anterior pituitary gland assessed as inhibition of LH-RH-stimulated LH release at compound to LH-RH molar ratio of 10 after 4 hrs by radioimmunoassay; conditions: concentration not given here; outline: as §2
[8] = target: T1, Gonadotropin-releasing hormone receptor (Rattus norvegicus); assay: In vitro antagonist activity at GNRHR in CD rat anterior pituitary gland assessed as inhibition of LH-RH-stimulated LH release at compound to LH-RH molar ratio of 20 after 4 hrs by radioimmunoassay; conditions: concentration not given here; outline: as §2

inhibition [2]	ED50 [3]	inhibition [5]	inhibition [6]	inhibition [7]	inhibition [8]	Compound	ED50 (Rattus norvegicus [1])	inhibition (INH) (Rattus norvegicus [4])
42%	134 molar ratio					CC(C)C[C@H](NC(=O)OCc1ccccc1)C(=O)N[C@@H](Cc1c[nH]c2ccccc12)C(=O)N[C@@H](CO)C(=O)N[C@@H](Cc1ccc(O)cc1)C(=O)N[C@H](CC(N)=O)C(=O)N[C@@H](CC(C)C)C(=O)N[C@@H](CCCNC(=N)N)C(=O)N1CCC[C@H]1C(=O)NCC(N)=O.Cl	>1 mg	0%
		40%				CCNC(=O)[C@@H]1CCCN1C(=O)[C@H](CCCNC(=N)N)NC(=O)[C@H](CC(C)C)NC(=O)CNC(=O)[C@H](Cc1ccc(O)cc1)NC(=O)[C@H](CO)NC(=O)[C@H](Cc1c[nH]c2ccccc12)NC(=O)[C@H](COCc1ccccc1)NC(=O)OC(C)(C)C (Boc-S(Bn)WSYGLRP-NHEt)		
			42%			H-HWSYGLRPG-NH2		
			60%			CC(C)C[C@H](NC(=O)CNC(=O)[C@H](Cc1ccc(O)cc1)NC(=O)[C@H](CO)NC(=O)[C@H](Cc1c[nH]c2ccccc12)NC(=O)[C@@H]1CCC(=O)N1)C(=O)N[C@@H](CCCNC(=N)N)C(=O)N1CCC[C@H]1C(=O)NCC(N)=O (HELM PEPTIDE1{[Glp].W.S.Y.G.L.R.P.G.[am]}$$$$V2.0)		
			58%			CC(C)C[C@H](NC(=O)CNC(=O)[C@H](Cc1ccc(O)cc1)NC(=O)[C@H](CO)NC(=O)[C@H](Cc1c[nH]c2ccccc12)NC(=O)[C@H](Cc1cnc[nH]1)NC(=O)OCc1ccccc1)C(=O)N[C@@H](CCCNC(=N)N)C(=O)N1CCC[C@H]1C(=O)NCC(N)=O (HELM PEPTIDE1{[O=C(OCc1ccccc1)[*:2]].H.W.S.Y.G.L.R.P.G.[am]}$$$$V2.0)		
	1.3 molar ratio			100%		COc1ccc(COC(=O)N[C@@H](COCc2ccccc2)C(=O)N[C@@H](Cc2c[nH]c3ccccc23)C(=O)N[C@@H](CO)C(=O)N[C@@H](Cc2ccc(O)cc2)C(=O)N[C@H](Cc2ccccc2)C(=O)N[C@@H](CC(C)C)C(=O)N[C@@H](CCCNC(=N)N)C(=O)N2CCC[C@H]2C(=O)NCC(N)=O)cc1.Cl	>1 mg	40%
	2.7 molar ratio and 1.3 molar ratio			62%	71%	CC(=O)O.CCNC(=O)[C@@H]1CCCN1C(=O)[C@H](CCCNC(=N)N)NC(=O)[C@H](CC(C)C)NC(=O)[C@@H](Cc1ccccc1)NC(=O)[C@H](Cc1ccc(O)cc1)NC(=O)[C@H](CO)NC(=O)[C@H](Cc1c[nH]c2ccccc12)NC(=O)[C@H](CCC(=O)NCc1ccccc1)NC(=O)OCc1ccccc1	>1 mg	0%
	3 molar ratio				100%	CCNC(=O)[C@@H]1CCCN1C(=O)[C@H](CCCNC(=N)N)NC(=O)[C@H](CC(C)C)NC(=O)[C@@H](Cc1ccccc1)NC(=O)[C@H](Cc1ccc(O)cc1)NC(=O)[C@H](CO)NC(=O)[C@H](Cc1c[nH]c2ccccc12)NC(=O)[C@H](CC(C)C)NC(=O)OCc1ccccc1.Cl	>1 mg	0%
			68%			CC(C)C[C@H](NC(=O)CNC(=O)[C@H](Cc1ccc(O)cc1)NC(=O)[C@H](CO)NC(=O)[C@H](Cc1c[nH]c2ccccc12)NC(=O)OCc1ccccc1)C(=O)N[C@@H](CCCNC(=N)N)C(=O)N1CCC[C@H]1C(=O)NCC(N)=O.Cl (HELM PEPTIDE1{[O=C(OCc1ccccc1)[*:2]].W.S.Y.G.L.R.P.G.[am]}$$$$V2.0)	>1 mg	20%
		51%				CCNC(=O)[C@@H]1CCCN1C(=O)[C@H](CCCNC(=N)N)NC(=O)[C@H](CC(C)C)NC(=O)CNC(=O)[C@H](Cc1ccc(O)cc1)NC(=O)[C@H](CO)NC(=O)[C@H](Cc1c[nH]c2ccccc12)NC(=O)[C@@H](CC(C)C)NC(=O)OCc1ccccc1		
		76%				CC(C)C[C@H](NC(=O)CNC(=O)[C@H](Cc1ccc(O)cc1)NC(=O)[C@H](CO)NC(=O)[C@H](Cc1c[nH]c2ccccc12)NC(=O)[C@@H](Cc1ccccc1)NC(=O)OCc1ccccc1)C(=O)N[C@@H](CCCNC(=N)N)C(=O)N1CCC[C@H]1C(=O)NCC(N)=O.Cl	>1 mg	0%
	5.9 molar ratio				100%	CC(=O)O.CC(C)C[C@H](NC(=O)[C@@H](Cc1ccccc1)NC(=O)[C@H](Cc1ccc(O)cc1)NC(=O)[C@H](CO)NC(=O)[C@H](Cc1c[nH]c2ccccc12)NC(=O)[C@H](COCc1ccccc1)NC(=O)OCc1ccccc1)C(=O)N[C@@H](CCCNC(=N)N)C(=O)N1CCC[C@H]1C(=O)N(C)C	>3 mg	40%

Second part, the compound before the results:

Compound	inhibition [2]	ED50 [3]	inhibition [5]	inhibition [6]	inhibition [7]	inhibition [8]	ED50 (Rattus norvegicus [1])	inhibition (INH) (Rattus norvegicus [4])
CCNC(=O)[C@@H]1CCCN1C(=O)[C@H](CCCNC(=N)N)NC(=O)[C@H](CC(C)C)NC(=O)[C@@H](Cc1c[nH]c2ccccc12)NC(=O)[C@H](Cc1ccc(O)cc1)NC(=O)[C@H](CO)NC(=O)[C@H](Cc1c[nH]c2ccccc12)NC(=O)[C@H](CCC(N)=O)NC(=O)OCc1ccccc1.Cl	100%	3.9 molar ratio					>1 mg	20%
H-WSYGLRPG-NH2				15%				
CCNC(=O)[C@@H]1CCCN1C(=O)[C@H](CCCNC(=N)N)NC(=O)[C@H](CC(C)C)NC(=O)CNC(=O)[C@H](Cc1ccc(O)cc1)NC(=O)[C@H](CO)NC(=O)[C@H](Cc1c[nH]c2ccccc12)NC(=O)[C@H](CCC(=O)NCc1ccccc1)NC(=O)OCc1ccccc1.Cl (Cbz-E(NHBn)WSYGLRP-NHEt)	88%	350 molar ratio					>1 mg	20%
CC(C)C[C@H](NC(=O)CNC(=O)[C@H](Cc1ccc(O)cc1)NC(=O)[C@H](CO)NC(=O)[C@H](Cc1c[nH]c2ccccc12)NC(=O)[C@H](Cc1ccc(OCc2ccccc2)cc1)NC(=O)OCc1ccccc1)C(=O)N[C@@H](CCCNC(=N)N)C(=O)N1CCC[C@H]1C(=O)NCC(N)=O.Cl (Cbz-Y(Bn)WSYGLRPG-NH2)			74%				>1 mg	20%
CCNC(=O)[C@@H]1CCCN1C(=O)[C@H](CCCNC(=N)N)NC(=O)[C@H](CC(C)C)NC(=O)[C@@H](CCCNC(=N)N)NC(=O)[C@H](Cc1ccc(O)cc1)NC(=O)[C@H](CO)NC(=O)[C@H](Cc1c[nH]c2ccccc12)NC(=O)[C@H](CCC(N)=O)NC(=O)OCc1ccccc1.Cl		20 molar ratio	86%				>1 mg	0%
CC(C)C[C@H](NC(=O)[C@@H](CC(C)C)NC(=O)[C@H](Cc1ccc(O)cc1)NC(=O)[C@H](CO)NC(=O)[C@H](Cc1c[nH]c2ccccc12)NC(=O)[C@H](Cc1ccc(OCc2ccccc2)cc1)NC(=O)OCc1ccccc1)C(=O)N[C@@H](CCCNC(=N)N)C(=O)N1CCC[C@H]1C(=O)NCC(N)=O.Cl		7 molar ratio				57%	>1 mg	0%
CC(=O)O.CCNC(=O)[C@@H]1CCCN1C(=O)[C@H](CCCNC(=N)N)NC(=O)[C@H](CC(C)C)NC(=O)[C@@H](Cc1ccc(OC)cc1)NC(=O)[C@H](Cc1ccc(O)cc1)NC(=O)[C@H](CO)NC(=O)[C@H](Cc1c[nH]c2ccccc12)NC(=O)[C@H](COCc1ccccc1)NC(=O)OCc1ccccc1						100%	0.1 mg	100%
CC(C)C[C@H](NC(=O)CNC(=O)[C@H](Cc1ccc(O)cc1)NC(=O)[C@H](CO)NC(=O)[C@H](Cc1c[nH]c2ccccc12)NC(=O)[C@H](CCC(=O)NCc1ccccc1)NC(=O)OCc1ccccc1)C(=O)N[C@@H](CCCNC(=N)N)C(=O)N1CCC[C@H]1C(=O)NCC(N)=O.Cl (HELM PEPTIDE1{[O=C(OCc1ccccc1)[*:2]].E.W.S.Y.G.L.R.P.G.[am]}|CHEM1{[c1ccc(CN[*:1])cc1]}$PEPTIDE1,CHEM1,2:R3-1:R1$$$V2.0)	96%	360 molar ratio					>1 mg	40%
CC(C)C[C@H](NC(=O)CNC(=O)[C@H](Cc1ccc(O)cc1)NC(=O)[C@H](CO)NC(=O)[C@H](Cc1c[nH]c2ccccc12)NC(=O)[C@@H]1CCCN1C=O)C(=O)N[C@@H](CCCNC(=N)N)C(=O)N1CCC[C@H]1C(=O)NCC(N)=O (HELM PEPTIDE1{[O=C[*:2]].P.W.S.Y.G.L.R.P.G.[am]}$$$$V2.0)				53%				
